Assay type in all cases: functional
One assay deals with Aeromonas sobria. Kind of assay: Antimicrobial activity against Aeromonas sobria assessed as susceptibility level by disk diffusion method. In a few lines:
(§1)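 Cefotaxime and ciprofloxacin susceptibility taken from routine clinical laboratory reports; disk diffusion per CLSI guidelines.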
Background: A growth-free zone around the sample is the usual read-out of agar diffusion tests.

The subject of a further assay is Aeromonas caviae. The assay is described as follows: Antimicrobial activity against Aeromonas caviae assessed as susceptibility level by disk diffusion method. In a few lines:
as §1

For a further assay, the system named is Aeromonas hydrophila. The assay is described as follows: Antimicrobial activity against Aeromonas hydrophila assessed as susceptibility level by disk diffusion method. In outline:
as §1

In assay [1] the test system is Salmonella. Kind of assay: Antimicrobial activity against Salmonella serogroup O8 assessed as susceptibility level by disk diffusion method. In a few lines: as §1
Assay [2] relates to Salmonella. The assay is described as follows: Antimicrobial activity against Salmonella serogroup O9 assessed as susceptibility level by disk diffusion method. In a few lines:
as §1

The subject of assay [3] is Salmonella. Kind of assay: Antimicrobial activity against Salmonella serogroup O7 assessed as susceptibility level by disk diffusion method. In a few lines: as §1
In another assay the test system is Salmonella enterica. The assay is described as follows: Antimicrobial activity against Salmonella serotype Choleraesuis assessed as susceptibility level by disk diffusion method. In a few lines: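 Cefotaxime and ciprofloxacin susceptibility was taken from routine laboratory reports. These were generated by disk diffusion according to CLSI guidelines.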

We go through two compounds from ChEMBL document CHEMBL1629548, “In vitro activities of tigecycline against clinical isolates of Aeromonas, Vibrio, and Salmonella species in Taiwan” (2008).

`CO/N=C(\C(=O)N[C@@H]1C(=O)N2C(C(=O)O)=C(COC(C)=O)CS[C@H]12)c1csc(N)n1` [CEFOTAXIME]: the Activity in the assay with Aeromonas sobria was 95%; with Aeromonas caviae, 73%; with Aeromonas hydrophila, 79%.
In the case of `O=C(O)c1cn(C2CC2)c2cc(N3CCNCC3)c(F)cc2c1=O` [CIPROFLOXACIN], the Activity was determined as 57% in the assay on Salmonella [1]; 96% in the assay with Salmonella [2]; 77% in the assay with Salmonella [3]; 93% with Aeromonas sobria; 22% with Salmonella enterica; 86% in the assay with Aeromonas caviae. In addition, the Activity in the assay on Aeromonas hydrophila stood at 90%.
